Source: PubChem (Broad Institute)
Most compounds without a hit are left out; they make up all but 2.4% or so of the library.
Rtt109 Vps75 = inhibitors of C. albicans Rtt109/Vps75 HAT, primary screen, biochemical, ThioGlo CoA-SH fluorescence, plate reader. Histone acetyltransferase RTT109 (Candida albicans (strain SC5314 / ATCC MYA-2876)), …. purified Rtt109/Vps75, 4 h. inhibition, % at 34.9 µM. 0.16% of 330,000 active;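 active = inhibition of at least 50% in every replicate; inconclusive = best replicate reaches 50% inhibition but some replicates fall short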
Target sequence (Q5AAJ8 whole entry, looked up): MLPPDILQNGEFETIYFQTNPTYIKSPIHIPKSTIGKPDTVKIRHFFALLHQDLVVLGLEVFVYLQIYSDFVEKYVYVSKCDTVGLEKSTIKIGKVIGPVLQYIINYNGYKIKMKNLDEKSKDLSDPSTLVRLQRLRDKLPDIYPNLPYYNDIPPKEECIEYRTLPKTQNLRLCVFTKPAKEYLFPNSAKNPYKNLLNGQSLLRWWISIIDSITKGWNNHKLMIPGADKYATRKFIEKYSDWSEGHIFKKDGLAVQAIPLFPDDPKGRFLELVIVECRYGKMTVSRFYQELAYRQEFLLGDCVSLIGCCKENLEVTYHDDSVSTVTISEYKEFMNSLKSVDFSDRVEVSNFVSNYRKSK
Env fusion inh = inhibitors of HIV-1 Env-driven cell-cell fusion, primary screen, HeLa-JRFL effector, CEM21 target cells, luciferase; inhibition, % at 12.3 µM; 1.1% of 360,000 active;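 active = mean replicate inhibition score of at least 50 and every replicate individually at or above 50; inconclusive = only one of the two criteria met; inactive = mean below 50 and not all replicates reaching 50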
miR-122 sensor = miR-122 Renilla sensor signal increase in Huh7, primary screen, miR-122 inhibitor project, cell-based, single point, plate reader. 0.3% of 340,000 active. Huh7 miR-122 Renilla luciferase sensor, 48 h; neutral wells = 0, positive control = 100. activation (reporter increase), % at 12.5 µM;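 active = mean replicate activation score at least 90 and every replicate individually at or above 90; inconclusive = only one of the two criteria met; inactive = neither criterion met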;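 note: higher luciferase means less miR-122 activity so hits act as miR-122 inhibitors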
Cneo AK release = Cryptococcus neoformans cell lysis inducers, primary screen, AK release luminescence, single concentration | C. neoformans lysis, adenylate kinase release luminescence, 4 h; normalised: neutral wells 0, clomiphene wells 100 | lysis activity, % at 15 µM | 0.2% of 360,000 active | AID 651654, 2012;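 active = mean lysis activity across replicates of at least 80%, whatever share of replicates individually reach that level; inactive = mean lysis activity below 80%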
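Material – log-phase Cryptococcus neoformans yeast cells · Input – 5 × 10^6 yeast cells/mL · Medium – fresh YPD growth medium · Doses – single compound concentration per well · Timing – static 4 h at 37 °C with compound, 1 h detection · Detection – adenylate kinase release luminescence · Read-out – signal increase indicating cell lysis · Control set – Clomiphene as positive lysis control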
GSIS activator = GLuc luminescence reporter in INS-1E cells, primary screen for activators of glucose-dependent secretion of insulin; INS-1E GLuc reporter insulin secretion, 2-3 h; activation, % at 16.6 µM; 0.61% of 370,000 active; AID 743287, 2014;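 active = lowest replicate activation of at least 40%, so every replicate reaches that level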
dFosB activator = activators of delta FosB homodimer, primary screen, biochemical, fluorescence polarization, TAMRA-CDK5 oligo, single point; Protein FosB (Mus musculus), P13346; 0.99% of 340,000 active; activation, % at 25 µM; purified delta FosB; percent of positive-control signal above neutral wells;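 active = mean activation above about 17%, with every replicate also reaching it, limit read from the data, passing the limit was not always enough; inconclusive = only one of the two conditions met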
Numbers stand for hits; n = inactive; u = inconclusive; x = not tested or not shown; [ ] = another dose, or the depositor's remark.

SMILES	Rtt109 Vps75	Env fusion inh	miR-122 sensor	Cneo AK release	GSIS activator	dFosB activator
O=C(NCCC1=CCCCC1)c1ccc(F)c(S(=O)(=O)N2CCOCC2)c1	n	x	n	x	x	n
CC(C)CC#Cc1ccc([C@@H]2[C@H]3CN(C(=O)NC4CCCCC4)CC(=O)N3[C@H]2CO)cc1	x	x	x	x	n	x
O=C1[C@@H]2Cc3c([nH]c4ccccc34)C(c3cccc([N+](=O)[O-])c3)N2C(=O)CN1C1CCN(Cc2ccccc2)CC1 (stereo not given in full)	n	n	n	n	n	82
C[C@@H]1CN([C@@H](C)CO)S(=O)(=O)c2ccc(-c3ccccc3)cc2O[C@H]1CN(C)C(=O)C1CCCCC1	x	n	n	111.7	n	x
Cc1cc(Cl)c(S(=O)(=O)N2CCCCCC2)cc1OCC(=O)NC1CCCCC1	n	51	u	n	x	n
O=C(COc1ccc(-n2cnnn2)cc1)Nc1ccc(F)cc1	n	n	n	n	x	n
Cc1ccc(OCC(=O)Nc2c3c(nn2C(C)(C)C)CS(=O)(=O)C3)cc1	n	58	x	n	n	n
COc1cc(/C=C2\SC(=S)N(C(Cc3ccccc3)C(=O)O)C2=O)ccc1O (stereo not given)	n	n	x	x	n	18
CC(C)NC(=O)NCC[C@H]1CC[C@H](NC(=O)CN(C)C)[C@H](CO)O1	x	n	n	101.5	n	x
O=C(C[C@@H]1CC[C@@H]2[C@H](COC[C@@H](O)CN2Cc2cccc(C(F)(F)F)c2)O1)NCc1ccc(Cl)cc1	x	n	n	n	n	x
C[C@H](CO)N1C[C@H](C)[C@@H](CN(C)C(=O)[C@H](Cc2ccccc2)N(C)C)OCc2ccccc2-c2c(n(C)c3ccccc23)C1=O	x	60[16.7 µM]	x	n	n	x
CNC[C@H]1Oc2cc(C#Cc3ccccc3F)ccc2S(=O)(=O)N([C@H](C)CO)C[C@@H]1C	x	n	n	n	n	x
COCCNC(=S)N(C)[C@H]1C[C@H]2c3[nH]c4cccc(-c5ccccc5)c4c3CCN2C(=O)[C@H]1[C@H](C)O	x	58.7	x	x	n	x
C=CC[n+]1c(-c2ccc(OCC)cc2)csc1NNC(=O)Nc1ccccc1	n	61	x	x	n	n
Cc1cc(Cl)c(S(=O)(=O)N2CCCC2)cc1OCC(N)=O	50	n	x	x	n	n
COc1cccc(/C=N/NC(=O)CNC(=O)COc2cccc(C)c2)c1O	n	n	x	x	n	n
O=C(COC(=O)c1oc2ccccc2c1CSc1ccc(Cl)cc1)NC1CCCC1	n	n	x	x	n	n
CS(=O)(=O)N1CCN(c2ccccc2NC(=O)C(c2ccccc2)c2ccccc2)CC1	n	71.5	n	n	x	n
CN(CCO)c1nc(NCc2ccccc2)c2cnn(C)c2n1	n	n	n	n	41	n
COc1ccc(NC(C)=O)cc1NC(=O)C1CCCN1C(=O)c1cccs1 (stereo not given)	n	64.1	x	x	n	n
Cc1ccc2nc(-c3ccc(NC(=O)COC(=O)c4ccc([N+](=O)[O-])o4)cc3)sc2c1	n	x	x	x	n	n
CC(=O)N1CCN(C(=O)c2cccc(S(=O)(=O)N3CCN(c4ccccc4)CC3)c2)CC1	n	x	x	n	n	n
Cc1ccc(-n2cc(CNCCCn3ccnc3C)c(-c3ccc(F)cc3)n2)cc1	n	n	n	n	43.9	n
CCC(=O)N1C[C@@H](C)[C@@H](OC)CN(C)C(=O)c2cc(NS(=O)(=O)CC)ccc2OC[C@@H]1C	x	n	n	n	n	x
Cc1ccc(Nc2nc(N)c([N+](=O)[O-])c(N3CCCC(C)C3)n2)cc1C (stereo not given)	n	x	n	n	60.0	n
SMILES	Rtt109 Vps75	Env fusion inh	miR-122 sensor	Cneo AK release	GSIS activator	dFosB activator
Cc1noc(C)c1S(=O)(=O)N(C)C[C@H]1Oc2ccc(NC(=O)CCCCCC(=O)Nc3ccccc3N)cc2CC(=O)N([C@@H](C)CO)C[C@H]1C	x	x	x	x	n	x
N#Cc1cccnc1Nc1cccc(Cl)c1	n	x	n	n	58.9	n
COC(=O)c1ccc2[nH]c3cccc(/C(=C/c4ccccc4)c4ccccc4)c3c2c1	n	n	n	n	x	n
CN(C)CCN(C(=O)c1ccc(S(=O)(=O)N(C)c2ccccc2)cc1)c1nc2cc3c(cc2s1)OCCO3	n	n	x	n	n	47
Cc1cc(C)c(C)c(S(=O)(=O)Nc2ccc3cn[nH]c3c2)c1C	n	x	157	n	n	n
C[C@H](CO)N1C[C@H](C)[C@@H](CN(C)Cc2cccc(C(=O)O)c2)Oc2cc(C#CCC3CCCC3)ccc2S1(=O)=O	x	n	n	n	x	x
CCN(CC)S(=O)(=O)c1ccc(N2CCCCC2)c(NC(=O)/C(C#N)=C/c2ccc(OC)cc2)c1	n	n	n	n	n	n
Cc1ccc(-c2ccc([C@H]3[C@@H](CO)N4C(=O)CN(C(=O)c5ccc(F)cc5)C[C@@H]34)cc2)cc1	x	x	x	x	n	x
Cc1[nH]nc(C(F)(F)F)c1N=NN1CCOCC1	n	n	n	x	148.2	n
COc1ccc2c3c(n(C)c2c1)[C@H](CO)N(C(=O)Nc1ccc(F)cc1)CC31CCN(C(=O)CN2CCOCC2)CC1	x	n	x	x	n	x
COc1ccc(CN(C)C[C@H]2OCCCC[C@H](C)Oc3ccc(NC(=O)c4ccccc4)cc3C(=O)N([C@@H](C)CO)C[C@H]2C)cc1	x	n	n	n	n	x
COc1cc2c(cc1OC)C(c1ccc(-c3ccc(Cl)c(Cl)c3)o1)=NCC2	n	82.8	n	n	x	52.1
CC(=O)Nc1ccc(S(=O)(=O)Oc2cccc(/C=C3\SC(N)=NC3=O)c2)cc1	n	n	x	x	n	33
O=C(Nc1cccnc1)c1ccc(COc2ccccc2Br)o1	n	n	n	n	x	n
COc1ccc(/C=C/C(=O)OCC(=O)c2ccc(S(=O)(=O)N3CCCCC3)cc2)cc1OC	n	n	n	n	n	84
CC[C@@]12C(=O)N(c3cccc(C)c3)C(=O)N1[C@H](c1ccc(OC)cc1)[C@@H]1C(=O)N(C(C)(C)C)C(=O)[C@@H]12	n	x	n	n	x	n
CCCn1nc(C(=O)Nc2ccc(S(=O)(=O)Nc3nccs3)cc2)c2ccccc2c1=O	n	x	x	n	x	n
